Data from ChEMBL document CHEMBL1143881, “Sulfonamidolactam inhibitors of coagulation factor Xa” (Bioorg Med Chem Lett, 2008).

Columns and labels:
[1] = Selectivity for human factor 10a over trypsin
[2] = system: Plasma; assay: Anticoagulant efficacy in human citreated plasma assessed as concentration required to double prothrombin time; type: functional
[3] = target: Coagulation factor X (Homo sapiens, UniProt P00742); assay: Inhibition of human factor 10a
Method in brief: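 Inhibition constant (Ki) measured against purified human factor Xa; each value is the average of two independent experiments (n = 2).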

[4] = Selectivity for human factor 10a over thrombin
[5] = Apparent permeability across human Caco-2 cells; type: ADME, cell-based
[6] = Selectivity for human factor 10a over factor 7a
[7] = Half life in dog; type: ADME, organism-based, Canis lupus familiaris; details: in vivo
[8] = Oral bioavailability in dog; type: ADME, organism-based, Canis lupus familiaris; details: in vivo
[9] = Clearance in dog; type: ADME, organism-based, Canis lupus familiaris; details: in vivo

Chain of Coagulation factor X (P00742 41-179 limits assumed): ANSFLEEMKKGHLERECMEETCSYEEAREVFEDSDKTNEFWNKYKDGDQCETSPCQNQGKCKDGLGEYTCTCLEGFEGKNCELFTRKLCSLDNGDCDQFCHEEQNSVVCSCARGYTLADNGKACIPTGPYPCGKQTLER
Chain of Coagulation factor X (P00742 235-488 limits assumed): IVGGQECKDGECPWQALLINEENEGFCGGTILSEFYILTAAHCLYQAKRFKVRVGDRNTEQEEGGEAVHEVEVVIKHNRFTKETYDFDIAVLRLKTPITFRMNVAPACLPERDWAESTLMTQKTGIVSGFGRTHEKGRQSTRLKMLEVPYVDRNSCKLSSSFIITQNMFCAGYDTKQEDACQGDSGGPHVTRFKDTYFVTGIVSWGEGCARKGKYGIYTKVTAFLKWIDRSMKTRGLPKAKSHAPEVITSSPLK

SMILES	Selectivity ratio [1]	Ki [3] [nM]	Selectivity ratio [4]	Papp [5] [×10⁻⁶ cm/s]	Selectivity ratio [6]	half-life [7] [h]	bioavailability [8] [%]	clearance [9] [mL/min/kg]	PT [2] [µM]
CS(=O)(=O)c1ccccc1-c1ccc(N2CCCC(NS(=O)(=O)c3cccc(Cl)c3)C2=O)c(F)c1 (configuration not stated)	> 1000	380	> 1000						
CS(=O)(=O)c1ccccc1-c1ccc(N2CCCC(NS(=O)(=O)c3ccc(-c4ccon4)s3)C2=O)c(F)c1 (configuration not stated)	> 1000	26	> 1000						
CS(=O)(=O)c1ccccc1-c1ccc(N2CCCC(NS(=O)(=O)c3cc(Cl)ccc3Cl)C2=O)c(F)c1 (configuration not stated)	> 1000	650	> 1000						
COc1cccc(S(=O)(=O)NC2CCCN(c3ccc(-c4ccccc4S(C)(=O)=O)cc3F)C2=O)c1 (configuration not stated)	> 1000	100	> 1000						
CS(=O)(=O)c1ccccc1-c1ccc(N2CCCC(NS(=O)(=O)c3ccc(Cl)c(Cl)c3)C2=O)c(F)c1 (configuration not stated)	> 1000	61	> 1000						
Cc1c(S(=O)(=O)NC2CCCN(c3ccc(-c4ccccc4S(C)(=O)=O)cc3F)C2=O)sc2ccc(Cl)cc12 (configuration not stated)	> 1000	160	> 1000						
COc1ccc(C(=O)NC2CCCN(c3ccc(-c4ccccc4S(C)(=O)=O)cc3F)C2=O)cc1 (configuration not stated)	> 1000	560	> 1000						
CS(=O)(=O)c1ccccc1-c1ccc(N2CCCC(NS(=O)(=O)c3ccc4onc(N)c4c3)C2=O)c(F)c1 (configuration not stated)	> 1000	19	> 1000						
CS(=O)(=O)c1ccccc1-c1ccc(N2CCCC(NS(=O)(=O)c3ccccc3)C2=O)c(F)c1 (configuration not stated)	> 1000	370	> 1000						
CS(=O)(=O)c1ccccc1-c1ccc(N2CCCC(NS(=O)(=O)c3cc(Cl)cc(Cl)c3)C2=O)c(F)c1 (configuration not stated)	> 1000	730	> 1000						
COc1ccc(S(=O)(=O)NC2CCCN(c3ccc(-c4ccccc4S(C)(=O)=O)cc3F)C2=O)cc1 (configuration not stated)	> 1000	53	> 1000						
CS(=O)(=O)c1ccccc1-c1ccc(N2CCCC(NS(=O)(=O)c3ccc(N)nc3)C2=O)c(F)c1 (configuration not stated)	> 1000	260	> 1000						
CS(=O)(=O)c1ccccc1-c1ccc(N2CCCC(NS(=O)(=O)c3ccc4ncccc4c3)C2=O)c(F)c1 (configuration not stated)	> 1000	73	> 1000						
CS(=O)(=O)c1ccccc1-c1ccc(N2CCCC(NS(=O)(=O)c3ccc4cn[nH]c4c3)C2=O)c(F)c1 (configuration not stated)	> 1000	19	> 1000						
O=C1C(NS(=O)(=O)c2ccc3cc(Cl)ccc3c2)CCCN1c1ccc(-c2ccncc2)cc1F (configuration not stated)	> 1000	28	> 1000						
CS(=O)(=O)c1ccccc1-c1ccc(N2CCCC(NS(=O)(=O)c3ccc(Cl)cc3)C2=O)c(F)c1 (configuration not stated)	> 1000	23	> 1000						
CS(=O)(=O)c1ccccc1-c1ccc(N2CCCC(NS(=O)(=O)c3cnc4ccccc4c3)C2=O)c(F)c1 (configuration not stated)	> 1000	28	> 1000						
COc1ccc(OC2CCCN(c3ccc(-c4ccccc4S(C)(=O)=O)cc3F)C2=O)cc1 (configuration not stated)	> 1000	200	> 1000		> 1000				
CS(=O)(=O)c1ccccc1-c1ccc(N2CCCC(NS(=O)(=O)c3cccnc3)C2=O)c(F)c1 (configuration not stated)	> 1000	2600	> 1000						
CS(=O)(=O)c1ccccc1-c1ccc(N2CCCC(NS(=O)(=O)Cc3ccccc3)C2=O)c(F)c1 (configuration not stated)	> 1000	3200	> 1000						
COc1ccc(NC2CCCN(c3ccc(-c4ccccc4S(C)(=O)=O)cc3F)C2=O)cc1 (configuration not stated)	> 1000	450	> 1000						
CCc1ccc(S(=O)(=O)NC2CCCN(c3ccc(-c4ccccc4S(C)(=O)=O)cc3F)C2=O)cc1 (configuration not stated)	> 1000	78	> 1000						
CS(=O)(=O)c1ccccc1-c1ccc(N2CCCC(NS(=O)(=O)c3cccc4ccc(Cl)cc34)C2=O)c(F)c1 (configuration not stated)	> 1000	18	> 1000						
CS(=O)(=O)c1ccccc1-c1ccc(N2CCCC(NS(=O)(=O)c3ccc(F)c(F)c3)C2=O)c(F)c1 (configuration not stated)	> 1000	270	> 1000						
CS(=O)(=O)c1ccccc1-c1ccc(N2CCCC(NS(=O)(=O)c3ccc(C#N)cc3)C2=O)c(F)c1 (configuration not stated)	> 1000	420	> 1000						
CS(=O)(=O)c1ccccc1-c1ccc(N2CCCC(NS(=O)(=O)c3ccc(F)cc3)C2=O)c(F)c1 (configuration not stated)	> 1000	44.5	> 1000						

The next compounds have a lower Ki [3] than those just listed; values first:

Selectivity ratio [1]	Ki [3] [nM]	Selectivity ratio [4]	Papp [5] [×10⁻⁶ cm/s]	Selectivity ratio [6]	half-life [7] [h]	bioavailability [8] [%]	clearance [9] [mL/min/kg]	SMILES	PT [2] [µM]
> 1000	2.4	> 1000						CN(C)Cc1nccn1-c1ccc(N2CCCC(NS(=O)(=O)c3ccc4cc(Cl)ccc4c3)C2=O)c(F)c1 (configuration not stated)	13
> 1000	0.11	> 1000						O=C1C(NS(=O)(=O)c2ccc3cc(Cl)ccc3c2)CCCN1c1ccc(-n2ccccc2=O)cc1F (configuration not stated)	35
> 1000	0.043	> 1000	3.5					COC(=O)CN(C1CCCN(c2ccc(-n3ccccc3=O)cc2)C1=O)S(=O)(=O)c1cc2ccc(Cl)nc2s1 (configuration not stated)	4.4
> 1000	0.21	> 1000						COC(=O)CN(C1CCCN(c2ccc(-n3ccnc3C[N+](C)(C)CC(=O)OC)cc2F)C1=O)S(=O)(=O)c1ccc2cc(Cl)ccc2c1 (configuration not stated)	12
> 1000	0.13	> 1000						O=C(O)CN(C1CCCN(c2ccc(-n3ccccc3=O)cc2)C1=O)S(=O)(=O)c1cc2ccc(Cl)nc2s1 (configuration not stated)	16
> 1000	2.2	> 1000						CS(=O)(=O)c1ccccc1-c1ccc(N2CCCC(NS(=O)(=O)c3cccc4cc(Cl)ccc34)C2=O)c(F)c1 (configuration not stated)	102
> 1000	0.35	> 1000						COC(=O)C[N+](C)(C)Cc1nccn1-c1ccc(N2CCCC(NS(=O)(=O)c3ccc4cc(Cl)ccc4c3)C2=O)c(F)c1 (configuration not stated)	13
> 1000	0.05	> 1000	2					O=C1C(NS(=O)(=O)c2cc3ccc(Cl)nc3s2)CCCN1c1ccc(-n2ccccc2=O)cc1 (configuration not stated)	15
> 1000	16	> 1000						O=C1C(NS(=O)(=O)c2ccc3cc(Cl)ccc3c2)CCCN1c1ccc(N2CCCCC2)cc1F (configuration not stated)	
> 1000	1	> 1000						CS(=O)(=O)c1ccccc1-c1ccc(N2CCCC(N(CC(=O)O)S(=O)(=O)c3ccc4cc(Cl)ccc4c3)C2=O)c(F)c1 (configuration not stated)	250
> 1000	0.013	> 1000						CN(C)CCN(C)C(=O)CN(C1CCCN(c2ccc(-n3ccccc3=O)cc2F)C1=O)S(=O)(=O)c1cc2ccc(Cl)nc2s1 (configuration not stated)	2.1
> 1000	0.02	> 1000						CN(C)CCN(C)C(=O)CN(C1CCCN(c2ccc(-n3ccccc3=O)cc2F)C1=O)S(=O)(=O)c1ccc2cc(Cl)ccc2c1 (configuration not stated)	3.3
> 1000	0.1	> 1000						NC(=O)CN(C1CCCN(c2ccc(-n3ccccc3=O)cc2)C1=O)S(=O)(=O)c1cc2ccc(Cl)nc2s1 (configuration not stated)	4.8
> 1000	0.88	> 1000						COC(=O)CN(C1CCCN(c2ccc(-c3ccccc3S(C)(=O)=O)cc2F)C1=O)S(=O)(=O)c1ccc2cc(Cl)ccc2c1 (configuration not stated)	89
> 1000	0.037	> 1000	0.1					CNC(=O)CN(C1CCCN(c2ccc(-n3ccccc3=O)cc2F)C1=O)S(=O)(=O)c1cc2ccc(Cl)nc2s1 (configuration not stated)	4.2
> 1000	5.3	> 1000						CS(=O)(=O)c1ccccc1-c1ccc(N2CCCC(NS(=O)(=O)c3ccc(Cl)s3)C2=O)c(F)c1 (configuration not stated)	
> 1000	10	> 1000						O=C1CCCCN1c1ccc(N2CCCC(NS(=O)(=O)c3ccc4cc(Cl)ccc4c3)C2=O)c(F)c1 (configuration not stated)	
> 1000	1.7	> 1000						CN(C)CCN(C)C(=O)CN(C1CCCN(c2ccc(N3CCCCC3=O)cc2F)C1=O)S(=O)(=O)c1ccc2cc(Cl)ccc2c1 (configuration not stated)	12
> 1000	2.3	> 1000						CS(=O)(=O)c1ccccc1-c1ccc(N2CCCC(N(CCCO)S(=O)(=O)c3ccc4cc(Cl)ccc4c3)C2=O)c(F)c1 (configuration not stated)	208
> 1000	0.016	> 1000			6.45	4	19.8	CN(C)CCN(C)C(=O)CN([C@H]1CCCN(c2ccc(-n3ccccc3=O)cc2F)C1=O)S(=O)(=O)c1ccc2cc(Cl)ccc2c1	1.7
